This is a sample that favours compounds with a hit; in the whole collection about 3.1% have one here.
LEDGF integ inh: blocks HIV-1 LEDGF/p75-dependent DNA integration; TR-FRET IN-LEDGF/p75 DNA integration, Eu/Cy5; hit rate 0.64% among 370,000; inhibition, % at 3.7 µM;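 active means inhibition above the screen-wide mean plus 3 SD, cut at about 13% in these data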;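 further: signal is the Cy5 over europium emission ratio at 671 and 618 nm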
ATG4B inhibitor: blocks human ATG4B protease cleavage of LC3 substrate | Q9Y4P1 | hit rate 0.51% among 340,000 | inhibition, % at 8.33 µM | ATG4B cleavage of LC3-PLA2, NBD-HPC fluorescence, 1 h; in the data active means inhibition above about 40%
Target sequence (Q9Y4P1 whole entry, looked up): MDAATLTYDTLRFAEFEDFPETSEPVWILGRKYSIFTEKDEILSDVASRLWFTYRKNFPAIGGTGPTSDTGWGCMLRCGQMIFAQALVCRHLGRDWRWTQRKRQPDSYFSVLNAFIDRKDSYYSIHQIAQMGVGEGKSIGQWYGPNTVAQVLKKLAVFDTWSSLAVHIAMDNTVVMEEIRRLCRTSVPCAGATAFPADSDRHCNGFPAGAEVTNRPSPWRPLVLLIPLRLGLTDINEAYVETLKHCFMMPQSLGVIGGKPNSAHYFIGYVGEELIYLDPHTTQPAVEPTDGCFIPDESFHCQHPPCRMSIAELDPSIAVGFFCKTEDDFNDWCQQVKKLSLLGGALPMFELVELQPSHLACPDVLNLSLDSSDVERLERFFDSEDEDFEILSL
UHRF1 MBD2 ctr: human UHRF1 methylated DNA binding inhibitors | inhibition, % at 4.4 µM | hit rate 0.75% among 370,000 | AID 687016 | UHRF1 binding to methylated oligo, TR-FRET | Q96T88; in the data active means inhibition above about 21%;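 further: UHRF1 SRA domain binding a hemimethylated CpG hairpin DNA probe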
CSN deneddyl inh: CSN deneddylation inhibition | Q92905 | Purified CSN, SCF-Nedd8-OG deneddylation, fluorescence polarization | inhibition, % at 12.5 µM | hit rate 0.38% among 360,000 | AID 651999;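 active means pattern-corrected inhibition above about 35%, with an unprinted fluorescence ratio check between 0.5 and 1.5, limit read from the data, passing the limit was not always enough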
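Assay system: Purified human Csn5 enzyme expressed in HEK293T cells | Amount: Enzyme 0.24 nM | Measured by: Fluorescence polarization readout | Medium: Tris/NaCl/DTT buffer, pH 7.5 | Compound dosing: One concentration, 12.5 µM, 0.25% DMSO | Times: 90 min incubation of compound, enzyme and substrate at room temperature | Control set: no-enzyme wells high, enzyme-with-substrate wells low | Read-out: % inhibition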
MBD2 inh: MBD2-methylated oligo binding inhibition. TR-FRET, MBD2 binding to methylated oligonucleotide. inhibition, % at 4.4 µM. hit rate 0.31% among 370,000. Q9UBB5; in the data active means inhibition above about 13%
Target sequence (Q9UBB5 whole entry, looked up): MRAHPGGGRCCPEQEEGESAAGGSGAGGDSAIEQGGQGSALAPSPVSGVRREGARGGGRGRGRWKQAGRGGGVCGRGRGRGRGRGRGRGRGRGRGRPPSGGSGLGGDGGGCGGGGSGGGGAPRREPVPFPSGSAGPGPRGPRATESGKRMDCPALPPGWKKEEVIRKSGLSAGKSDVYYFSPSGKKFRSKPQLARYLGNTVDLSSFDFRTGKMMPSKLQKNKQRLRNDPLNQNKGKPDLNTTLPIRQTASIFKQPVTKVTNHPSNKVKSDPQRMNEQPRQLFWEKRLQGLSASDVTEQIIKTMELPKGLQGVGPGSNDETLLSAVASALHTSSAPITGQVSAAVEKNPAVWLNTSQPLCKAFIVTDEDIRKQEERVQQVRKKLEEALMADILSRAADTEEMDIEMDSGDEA
rCAG RNA binder: molecules binding r(CAG) RNA repeats; r(CAG) RNA repeat, TO-PRO-1 dye displacement fluorescence; inhibition, % at 3 µM; hit rate 1.3% among 370,000;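 active means inhibition above the plate cutoff, the mean of all test compounds on that plate plus 3 SD, cut at about 35% in these data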;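 further: higher means more dye released from RNA so lower well fluorescence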
rCAG bind conf: r(CAG) RNA repeat binding, confirmation. shares compounds with rCAG RNA binder. TO-PRO-1 dye displacement fluorescence. inhibition, % at 3 µM. hit rate 70% among 4,300. AID 652065;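 active means inhibition above a per-plate cutoff, the mean inhibition of sample wells plus 3 SD, cut at about 35% in these data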;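 further: loss of TO-PRO-1 fluorescence as compound displaces dye from 1x1 AA loop RNA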
dCAG dye counter: DNA CAG dye complex inhibition counter-screen; shares compounds with rCAG RNA binder; d(CAG) DNA oligo TO-PRO-1 dye displacement, fluorescence; inhibition, % at 3 µM; hit rate 94% among 4,300; AID 652068;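 active means inhibition above its plate's cutoff, the mean test-well inhibition plus 3 SD, cut at about 4.8% in these data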;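 further: hits displace the dye from DNA and so lower well fluorescence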
dCAG dye DR: counter-screen for rCAG binders: inhibitors of DNA CAG TO-PRO-1 complex; AID 686960; shares compounds with rCAG RNA binder; DNA CAG/GTC duplex TO-PRO-1 dye displacement fluorescence; hit rate 20% among 250; IC50, µM; in the data active means IC50 below about 10 µM
Numbers stand for hits; 0 = inactive; - = no result given.

SMILES | LEDGF integ inh | ATG4B inhibitor | UHRF1 MBD2 ctr | CSN deneddyl inh | MBD2 inh | rCAG RNA binder | rCAG bind conf | dCAG dye counter | others
COC(=O)[C@]12C[C@H](CC(=O)NCC34CC5CC(CC(C5)C3)C4)C(=O)N(CCc3ccc(OC)c(OC)c3)C1=C[C@H](C(C)(C)C)O[C@@H]2C | 0 | - | 0 | - | 0 | 0 | - | -
COc1ccccc1/C=C1\SC(=S)N(N2C(=O)CCCC2=O)C1=O | 0 | 0 | 0 | 0 | 0 | 0 | - | -
Cc1ccc(NC(=O)c2cc(NC(=O)C3CC=CCC3C(=O)O)ccc2N2CCOCC2)cc1 (stereo unspecified) | 0 | 0 | 0 | 0 | 0 | 0 | - | -
O=C(COC(=O)c1ccc(NS(=O)(=O)c2cccs2)cc1O)NCc1ccccc1 | 0 | 0 | 0 | 0 | 0 | 37.5 | 0 | 6.4
CC(C)(C)Nc1nc(C(N)=O)nc(N2CCOCC2)n1 | 0 | 0 | 0 | 0 | 0 | 0 | - | -
Cc1ccc(CN[C@@H]2CC[C@@]34CCCN3C(=O)CCC[C@H]4C2)cc1 | 0 | - | 0 | - | 0 | - | - | -
O=C(O)c1ccc(N/N=C/c2ccc(-c3cccc(Cl)c3)o2)cc1 | 0 | 0 | 0 | 0 | 0 | 63 | 50 | 16
C=CCSc1nnc(NC(=O)c2cccc(S(=O)(=O)N(C)c3ccccc3)c2)s1 | 0 | 0 | 0 | 0 | 0 | 48 | 44 | 14
CC(C)(C)c1ccc(/C=N/Nc2ccc(C(=O)O)cc2)cc1 | 0 | 0 | 0 | 0 | 0 | 39 | 36 | 8.8
CCn1c2ccccc2c2cc(NC(=O)CSc3nccc(=O)[nH]3)ccc21 | 0 | 0 | 0 | 0 | 0 | 44.5 | 40.3 | 15.9
O=C(CN1c2ccccc2Sc2ccccc21)N/N=C/c1ccc(Cl)cc1Cl | 0 | 0 | 0 | 0 | 0 | 0 | - | -
COc1cc(/C=N/Nc2ccc(Cl)c(C(=O)O)c2)ccc1OC(=O)c1ccc(F)cc1 | 0 | 0 | 0 | 0 | 0 | 0 | - | -
O=C(O)CSc1nc(SCc2ccccc2Cl)nc2c1CCCC2 | 0 | 0 | 0 | 0 | 0 | 41.5 | 35.7 | 11.2 | dCAG dye DR=0
Cc1ccc(-c2cc(-c3ccc(C)cc3O)[nH]n2)cc1 | 0 | 0 | 0 | 0 | 0 | 0 | - | -
CN(C)CC(=O)N[C@@H]1C[C@@H]2O[C@@H](CO)CC[C@@H]2O[C@@H]1CCc1ccc(-c2ccc(F)cc2)cc1 | 0 | - | 0 | - | 0 | 0 | - | -
COC(=O)[C@@H]1C[C@@]2(c3ccccc3)c3ccccc3N(S(=O)(=O)c3ccccc3)[C@H]2N1C(=O)CNC/C=C(\C)CCC=C(C)C | 0 | - | 0 | - | 0 | 0 | - | -
COCc1cc(N2CCCC2)nc(-c2ccccc2)n1 | 0 | 0 | 0 | 0 | 0 | 0 | - | -
CC(C)(C)OC(=O)C1[C@H](O)C=CC[C@H]1S(=O)c1ccccc1 (stereo partly specified) | 0 | - | 0 | - | 0 | - | - | -
COC(=O)c1ccc(CSc2nc3c(cnn3-c3ccccc3)c(=O)[nH]2)o1 | 0 | 0 | 0 | 0 | 0 | 38 | 36 | 8.0
O=C(CSCc1ccccc1)NNC(=S)Nc1cccc(Cl)c1Cl | 0 | 0 | 0 | 0 | 0 | 58 | 65 | 26
O=C(Nc1ccc(F)cc1)C1CCN(C(=O)NCc2ccccc2)CC1 | 0 | 0 | 0 | 0 | 0 | 0 | - | -
Cc1ccc(C(=O)N/C(=C/c2cn(-c3ccccc3)nc2-c2ccccc2)C(=O)O)cc1 | 0 | 0 | 0 | 0 | 0 | 52 | 45 | 12
O=[N+]([O-])c1cccc(S(=O)(=O)Nc2ccc(-c3ccc(N4CCCC4)nn3)cc2)c1 | 0 | 0 | 0 | 0 | 0 | 0 | - | -
C[C@@H](CO)N(CCc1cn(Cc2ccccc2)nn1)S(=O)(=O)c1ccccc1Br | 0 | - | 0 | - | 0 | 0 | - | -
O=C(OC12CCCN(C1)/C(=C/c1ccncc1)C2)c1ccco1 (stereo unspecified) | 0 | - | 0 | - | 0 | 0 | - | -
SMILES | LEDGF integ inh | ATG4B inhibitor | UHRF1 MBD2 ctr | CSN deneddyl inh | MBD2 inh | rCAG RNA binder | rCAG bind conf | dCAG dye counter | others
CCn1c(SCC(=O)Nc2ccc(C(C)C)cc2)nnc1-c1ccc(C(C)(C)C)cc1 | 0 | - | 0 | - | 0 | 0 | - | -
COc1ccccc1C(=O)Nc1ccc(C(=O)Nc2ccccc2C(=O)O)cc1 | 0 | 0 | 0 | 0 | 0 | 42.2 | 59.8 | 20.4
COc1cc(-n2c(C)nc3cc(C(=O)N4CC(C)CC(C)C4)ccc32)cc(OC)c1OC (stereo unspecified) | 0 | - | 0 | - | 0 | 0 | - | -
CCOC(=O)Cc1cc(=O)n2[nH]cc(-c3cccc(Br)c3)c2n1 | 0 | 0 | 0 | 0 | 0 | 67 | 53 | 17
O=S(=O)(Nc1nc2ccccc2nc1NCCN1CCOCC1)c1cccc(Cl)c1 | 0 | 0 | 0 | 0 | 0 | 49.1 | 52.5 | 10.4 | dCAG dye DR=0
FC(F)(F)c1ccccc1Cc1c(-c2ccc(Cl)cc2)nc2ccc(Br)cn12 | 0 | - | 0 | 0 | 0 | 64 | 0 | 0
Cc1cc(OCC(=O)NC(Cc2ccc(Cl)cc2)C(=O)O)c2c(C)c(C)c(=O)oc2c1 (stereo unspecified) | 0 | 0 | 0 | 0 | 0 | 45.1 | 41.6 | 9.4
CS(=O)(=O)c1ccccc1C(=O)Nc1ccc(-c2nc3ccccc3[nH]2)cc1 | 0 | 0 | 0 | 0 | 0 | 0 | - | -
Cc1cccc(NS(=O)(=O)c2ccc(C)c(NS(=O)(=O)c3cccs3)c2)c1 | 0 | 0 | 0 | 0 | 0 | 36.2 | 0 | 7.9
Nc1cccc2nc3ccccc3cc12 | - | 0 | - | 0 | - | - | - | -
Cc1ccc(S(=O)(=O)NC(=O)C2(C)CCN2C(=O)CCc2ccc(Cl)cc2Cl)cc1 (stereo unspecified) | 0 | - | 0 | 0 | 0 | 51.3 | 0 | 6.0
CCc1ccccc1-c1cc(C(=O)OC)c2n(c1=O)CCC2 | 0 | - | 0 | - | 0 | 0 | - | -
CCc1nnc(NS(=O)(=O)c2ccc(NC(=S)NC(=O)c3ccc(F)cc3)cc2)s1 | 0 | 0 | 0 | 0 | 0 | 64 | 52 | 19
Cc1ccccc1Cn1cc(CN2[C@@H](CC(C)C)COc3cc(Br)ccc3S2(=O)=O)nn1 | 0 | - | 0 | - | 0 | 0 | - | -
CCc1ccc([C@@H]2CC=C(C(=O)O)[C@H](c3ccc(C(C)(C)C)cc3)N2S(=O)(=O)c2ccc(C)cc2)cc1 | 0 | 0 | 0 | 0 | 0 | 92 | 85 | 53
O=C(C1CCCO1)N1CCN(C2=Nc3ccccc3Sc3ccccc32)CC1 (stereo unspecified) | 0 | - | 0 | - | 0 | 0 | - | -
C=CCN(Cc1ccc2c(c1)OCO2)C(C#Cc1ccccc1)c1ccccc1C(F)(F)F (stereo unspecified) | 0 | - | 0 | - | 0 | 0 | - | -
CCc1cc2ccccc2nc1SCC(=O)Nc1cc(OC)c(OC)cc1C(=O)O | 0 | 0 | 0 | 0 | 0 | 53 | 45 | 13
S=C(Nc1ccc(Cl)cc1)OC1CCC12CCC(c1ccccc1)CC2 (stereo unspecified) | 0 | - | 0 | - | 0 | 0 | - | -
